STAT3 blocker: inhibitors of IL-6 induced STAT3 signaling. U3A cells, IL-6 STAT3-luciferase reporter, luminescence; host cell line lacks STAT1. hit rate 0.89% among 190,000. inhibition, % at 5.5 µM;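 active means inhibition above the mean inhibition across all screened compounds plus 3 SD, cut at about 44% in these data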;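 further: 0% = DMSO only wells and 100% = 100 µM nifuroxazide control wells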
STAT3 activator: increases IL-6 driven STAT3 reporter signal; activation (% of control), % at 5.6 µM; AID 871; hit rate 0.91% among 190,000; U3A cells, IL-6 STAT3-luciferase reporter, luminescence; 100% = signal with IL-6 EC80 alone;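 active means activation above the screen-wide mean of compound activation plus 3 SD, cut at about 130% in these data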;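 further: 0% = background luminescence of wells with medium and substrate only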
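system = STAT3-luciferase reporter U3A cells | reagent = IL-6 stimulus at 33 ng/mL final | timing = 1 h compound pre-exposure, 6 h IL-6 stimulation, 37 °C | measured by = luminescence | evaluation = % activation versus median of IL-6-stimulated wells | control set = IL-6-only wells as 100% reference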
PPC-1+TRAIL kill: PPC-1 cancer cell killing with TRAIL present; hit rate 0.41% among 220,000; PPC-1 cells + TRAIL, ATPLite viability luminescence; cell killing (% activity), % at 4 µM or 5 µM; AID 1443;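 active means cell killing above 50% in the first pass at 4 µM, then a duplicate retest at 5 µM averaging 50% or more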;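 further: plate controls were cells with TRAIL plus DMSO for no effect and medium-only wells lacking cells for full effect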
STAT1 inh: STAT1 signaling inhibition; NIH 3T3 STAT1-luciferase reporter, IFN-gamma, luminescence; inhibition, % at 5.5 µM; hit rate 0.35% among 200,000; AID 920;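 active means inhibition above a set limit, the mean inhibition across all tested compounds plus 3 SD, cut at about 34% in these data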;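 further: 0% = IFN-gamma with DMSO and 100% = IFN-gamma with 300 µM nifuroxazide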
C8 TRAIL sens: sensitizes caspase-8 expressing cells to TRAIL | NB7+C8 cells + TRAIL, ATPlite viability luminescence | inhibition (viability loss, TRAIL sensitization), % at 10 µM | hit rate 1% among 360,000 | AID 624354;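 active means compounds causing at least 50% loss of cell viability in the single-dose screen, relative to plate controls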
Starred values were filed as active, the others as inactive; x = no result shown. A selection: hits, their analogues and other compounds. The true share with any hit is near 1.8%.

SMILES | STAT3 blocker | STAT3 activator | PPC-1+TRAIL kill | STAT1 inh | C8 TRAIL sens
CCOC(=O)CS(=O)(=O)c1nc(-c2ccccc2)cc(C(F)(F)F)n1 | 18.0 | 88.0 | 2.7 | 43.4* | -10.8
CCn1c2ccccc2nc2cc3c(cc21)c(Cl)c(=O)c1ccccc13 | x | x | x | x | 79.2*
COc1cccc(/C=N/NC(=O)c2ccccc2NC(=O)c2ccco2)c1OC | x | x | -0.8 | x | 3.9
COc1cccc(/C=C2\SC(=S)N(CCCC(=O)N(CCO)c3ccccc3)C2=O)c1 | x | x | x | x | 60.8*
COc1cc2nc(N(CCCN(C)C)C(=O)c3ccc(C(=O)c4ccccc4)cc3)sc2cc1OC | x | x | x | x | 6.7
O=C(O)c1ccc(COc2ccc(CO)cc2Cl)cc1 | -6.5 | 107.0 | -16.7 | -9.0 | 1.9
O=C(c1cccc([N+](=O)[O-])c1)N1CCN(S(=O)(=O)N2CCCCC2)CC1 | x | x | x | x | 2.3
C=CC(=O)Nc1ccc(Nc2nc(NC3CCC(N(C)C)CC3)nc3c2ncn3C(C)C)cc1 (stereo not given) | x | x | x | x | 72.9*
O=C1CN(CC(=O)Nc2cccc(Cl)c2Cl)c2ccccc2N1 | -57.6 | 149.3* | 11.7 | 6.1 | -24.9
O=C1CN(C(=O)COc2ccc(Cl)c(Cl)c2)c2ccccc2N1 | x | x | x | x | 4.1
CC1CCN(c2ccc(-c3cccc(NC(=O)c4ccco4)c3)nn2)CC1 | x | x | x | x | 86.3*
O=C1c2ccccc2CN2C(=O)c3ccccc3CN12 | x | x | x | x | -27.2
Cc1ccc(/C(N)=N/OC(=O)c2cccc(Cn3cc(C(F)(F)F)ccc3=O)c2)cc1 | x | x | 3.5 | x | 80.7*
C#Cc1ccc(NC(=O)C2(C)CCN2C(=O)CC(c2ccccc2)c2ccccc2)cc1 (stereo not given) | x | x | x | x | 93.1*
N#C/C(=C\c1ccccc1)C(=O)N(c1ccccn1)C1CCCCC1 | -4.2 | 105.8 | 59.1* | 7.5 | -13.1
Cc1ccnc2nc(C(=O)OCC(=O)N3CC(C)CC(C)C3)nn12 (stereo not given) | x | x | x | x | -6.9
Cc1ccccc1-n1c(C)cc(/C=C(\C#N)C(=O)NCC2CCCO2)c1C (stereo not given) | -27.2 | 122.7 | 54.6* | -56.2 | 25.2
Cc1ccc(S(=O)(=O)N2C[C@H]3[C@H]4C(=O)N(c5ccccc5)C(=O)[C@H]4C[C@H](OC(=O)NC4CC4)[C@@]3(O)C2)cc1 | x | x | x | x | 2.3
CS(=O)(=O)c1cccc(C(=O)Nc2ccc3c(c2)OCCCO3)c1 | x | x | x | x | 10.6
O=C(COc1ccccc1C(=O)c1cnn(-c2ccccc2)c1)Nc1ccccc1 | -7.6 | 102.5 | 46.8 | -22.5 | 59.9*
O=C(NCCS(=O)(=O)NCc1ccccc1)c1ccc2c(c1)OCO2 | x | x | x | x | 2.0
CCc1ccc(/C=C2\SC(=S)N(CCCC(=O)NCCCN3CCOCC3)C2=O)cc1 | x | x | x | x | 75.5*
Nc1cc(=O)[nH]c(SCC(=O)Nc2ccc(S(=O)(=O)N3CCCC3)cc2)n1 | x | x | x | x | -9.7
COc1ccc2nc(NN=C(C)c3ccccn3)cc(C)c2c1 | x | x | x | x | 69.4*
O=C(CN(c1cccc(C(F)(F)F)c1)S(=O)(=O)c1ccc(Cl)c([N+](=O)[O-])c1)NCc1ccccc1Cl | -1.1 | 103.0 | 66.5* | 3.9 | 2.0
SMILES | STAT3 blocker | STAT3 activator | PPC-1+TRAIL kill | STAT1 inh | C8 TRAIL sens
COCCCN1C(=O)C2C(C(=O)Nc3cccc(Cl)c3)C3C=CC2(O3)C1C(=O)NC1CCCCC1 (stereo not given) | x | x | x | x | -2.8
CCCC(=O)N(Cc1cccnc1)c1nc2c(OC)ccc(Cl)c2s1 | x | x | x | x | 5.9
CN(C)C(=S)N=Nc1[nH]c2ccccc2c1O | -57.1 | 152.4* | 14.8 | -88.5 | x
CC1(C(=O)NS(=O)(=O)c2cccc(Cl)c2)CCN1C(=O)C1(c2ccccc2)CC1 (stereo not given) | x | x | x | x | -6.0
CCCCN1C(=O)C(CC(=O)NCc2cccc3ccccc23)CC(C(=O)N(C(C)C)C(C)C)=C1C (stereo not given) | x | x | x | x | -11.8
CC1(C)C=C(c2ccc(C=O)s2)CC(C)(C)N1C=O | -7.4 | 103.8 | 62.3* | 9.8 | 21.8
CCN(Cc1ccccc1)C(=O)CCc1nc(CN2CCN(C(=O)c3ccc([N+](=O)[O-])cc3)CC2)no1 | x | x | x | x | 7.2
Cc1nc(N)c(C#N)c(-c2cccnc2)c1-c1ccccc1 | x | x | x | x | 7.1
O=C(C[C@H]1C/C=C\C[C@H](Cc2ccc(F)cc2)C(=O)O[C@@H](c2ccccc2)CNC1=O)NCCO | x | x | x | x | -7.3
O=C(COc1ccccc1F)OCC(=O)c1ccc([N+](=O)[O-])cc1 | x | x | x | x | -7.5
CCCCCC(=O)N/N=C/c1ccc([N+](=O)[O-])o1 | 15.9 | 91.7 | x | 6.5 | 11.7
COc1ccccc1NC(=O)Cn1ccn(-c2cccc3ccccc23)c(=O)c1=O | x | x | x | x | 17.7
COc1ccc2nc(C)cc(Nc3ccc(N4CCOCC4)cc3)c2c1 | 6.3 | 102.2 | 27.2 | -9.2 | 8.9
COc1ccc(C(=O)/C=C2\C(=O)Nc3ccc(Br)cc32)cc1 | x | x | x | x | 59.5*
COc1ccc(CN2C(=NC(=O)CCC3CCCC3)SC3CS(=O)(=O)CC32)cc1 (stereo not given) | x | x | x | x | -7.6
O=C(Oc1cccc(/C=N/NC(=O)c2ccccn2)c1)c1ccc([N+](=O)[O-])cc1 | x | x | x | x | 67.5*
COc1cccc2sc(N(CCCN(C)C)C(=O)c3ccc(S(=O)(=O)N4CCc5ccccc5C4)cc3)nc12 | x | x | x | x | 82.9*
